The source of these data is ChEMBL document CHEMBL2380295, “Structure-activity studies on the side chain of a simplified analog of aplysiatoxin (aplog-1) with anti-proliferative activity” (Bioorg Med Chem, 2013).

Series [1] has as its system DMS-273. Description: Growth inhibition of human DMS273 cells after 48 hrs by sulforhodamine B assay. The format is functional. The following applies: DMS-273, 48 h. The essentials:
(§1)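 Yamori 39-line human cancer panel, NCI method with modifications. Cells plated in RPMI 1640 plus 5% FBS, attached overnight, then exposed 48 h to compound at 10^-8, 10^-7, 10^-6, 10^-5 and 10^-4 M. Sulforhodamine B staining read at 525 nm; % growth = 100[(T−T0)/(C−T0)] from duplicate-point averages, with T0 the time-zero absorbance. GI50 is the concentration giving 50.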

In series [2] the test system is NCI-H460. Description: Growth inhibition of human NCI-H460 cells after 48 hrs by sulforhodamine B assay. In kind it is functional. The following applies: NCI-H460, 48 h. In a few lines:
as §1
For orientation: Sulforhodamine B stains cellular protein and so reports cell mass.

Series [3] has as its system SNB-75. Description: Growth inhibition of human SNB75 cells after 48 hrs by sulforhodamine B assay. The format is functional. The following applies: SNB-75, 48 h. In a few lines:
as §1

Series [4] is described as follows: Growth inhibition of human HBC5 cells after 48 hrs by sulforhodamine B assay. In kind it is functional. To be noted: HBC5, 48 h. In a few lines: as §1
The target of series [5] is Protein kinase C delta type (Homo sapiens, UniProt Q05655). Description: Inhibition of [3H]PDBu binding to PKCdelta-C1A domain peptide (unknown origin). The essentials: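 Competitive [3H]PDBu binding used 14 or 40 nM PKCδ C1 peptide and 20 nM [3H]PDBu (19.6 Ci/mmol), in 50 mM Tris-maleate (pH 7.4 at 4 °C) with 50 µg/mL phosphatidylserine, 3 mg/mL bovine γ-globulin and varied inhibitor concentrations. IC50 was taken as 50% inhibition of specific binding. Ki was derived by the Sharkey–Blumberg method.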
Chain of Protein kinase C delta type (Q05655 whole entry, the tested form may be a part): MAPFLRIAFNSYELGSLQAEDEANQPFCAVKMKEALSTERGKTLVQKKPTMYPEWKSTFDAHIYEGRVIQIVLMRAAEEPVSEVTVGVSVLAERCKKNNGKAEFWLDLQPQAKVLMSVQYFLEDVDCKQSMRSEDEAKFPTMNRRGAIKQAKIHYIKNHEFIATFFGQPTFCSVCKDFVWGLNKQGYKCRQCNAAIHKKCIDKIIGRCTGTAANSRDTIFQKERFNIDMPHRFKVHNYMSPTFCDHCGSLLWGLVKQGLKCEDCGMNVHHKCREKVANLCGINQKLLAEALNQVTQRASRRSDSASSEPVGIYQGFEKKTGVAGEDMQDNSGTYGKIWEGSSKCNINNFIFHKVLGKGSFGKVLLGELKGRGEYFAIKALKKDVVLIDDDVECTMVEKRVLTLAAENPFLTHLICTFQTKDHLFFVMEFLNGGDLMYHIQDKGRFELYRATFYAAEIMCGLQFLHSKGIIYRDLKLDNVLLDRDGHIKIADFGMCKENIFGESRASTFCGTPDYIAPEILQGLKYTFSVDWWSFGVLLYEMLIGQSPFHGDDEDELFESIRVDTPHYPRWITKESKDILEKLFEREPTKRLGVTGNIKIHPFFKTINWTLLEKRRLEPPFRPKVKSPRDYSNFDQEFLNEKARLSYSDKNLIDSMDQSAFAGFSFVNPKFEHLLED

The nature of series [6]: Octanol-water partition coefficient, log P of the compound by HPLC analysis. In kind it is physicochemical. In a few lines: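 log P was estimated from HPLC retention, with column dead time measured using unretained formamide.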

By GI50 is commonly meant the concentration giving 50% growth inhibition. The low end stands for greater sensitivity of the cells, the high end for lower sensitivity of the cells. As a reminder, the Ki is a measure of affinity in units of concentration, obtained from inhibition or displacement. Low values mean tighter binding, high ones weaker binding. In general, logP refers to a log measure of how a compound divides between an organic and an aqueous phase. A high value points to higher lipophilicity.

Turning to `CC1(C)CC[C@@H]2CC(=O)O[C@@H](CO)CC(=O)O[C@@H]3C[C@@H](CCCCc4cccc(O)c4)O[C@@]1(C3)O2`, the concentration for 50% growth inhibition (GI50) in series [1] is 12.6 µM; in series [2] it was 2.51 µM; in series [3], 15.8 µM; in series [4], 17.4 µM.

Compound `C[C@H]1[C@@H]2C[C@@]3(O[C@H](CCC3(C)C)CC(=O)O[C@@H](CO)CC(=O)O2)O[C@@H]1CCCCc1cccc(O)c1` yielded a Ki in series [5] of 0.022 µM.

With `CC1(C)CC[C@@H]2CC(=O)O[C@@H](CO)CC(=O)O[C@@H]3C[C@@H](CCCCc4ccccc4)O[C@@]1(C3)O2`, the logP in series [6] amounted to 4.8.

The compound `CO[C@@H](CC[C@H](C)[C@H]1O[C@@]23C[C@H](OC(=O)C[C@H]([C@@H](C)O)OC(=O)C[C@](O)(O2)[C@H](C)CC3(C)C)[C@@H]1C)c1cccc(O)c1` [DEBROMOAPLYSIATOXIN] registered a Ki in series [5] of 0.0097 µM.
